Bioassay records (PubChem BioAssay)
CSC inhib: blocks cancer stem cells. inhibition, % at 7.5 µM. AID 2717. cancer stem cell-like cells viability, luminescence. 300,000 tested, 1.1% active; in the data active = inhibition above about 75%; tested in HMLE shEcad cells
HIF act: HIF pathway transcriptional activation | activation, % at 7.5 µM (by protocol) | U2OS HRE-luciferase reporter, luminescence; normalized: DMSO 0%, desferrioxamine 100% | 300,000 tested, 0.32% active;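 active = mean activation of at least 10% of the iron chelator positive control signal, with at least half of replicates also reaching 10%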
PfHsp90 yeast 2: growth inhibition of yeast expressing Plasmodium Hsp90 | S. cerevisiae expressing PfHsp90, BacTiter-Glo ATP, 48 h; yeast lacking PDR1 and PDR3 efflux regulators | 310,000 tested, 0.32% active | AID 504621 | inhibition, % at 9.4 µM;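 active = every replicate shows inhibition above about 80%, whatever the replicate mean, limit read from the data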
SKKanGAS inh: blocks kanamycin growth of S. pyogenes SKKanGAS strain; BacTiter-Glo, 6 h; inhibition, % at 7.5 µM; 300,000 tested, 1.3% active; AID 1662;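 active = mean replicate score, as percent of positive control median, at least 50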;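 also: strain carries kanamycin resistance gene driven by streptokinase promoter and grows in 40 µg/ml kanamycin; loss of luminescence reflects streptokinase promoter inhibition or plain growth inhibition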
T cruzi repl: blocks replication of Trypanosoma cruzi | T. cruzi beta-gal in NIH3T3, luminescence, 90 h | inhibition, % (concentration not given with the values) | 300,000 tested, 1.4% active | AID 1885;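 active = mean inhibition across valid replicates above about 55%, limit read from the data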;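 also: signal also drops with host cell toxicity which is not excluded here; higher percent means less beta-gal luminescence so fewer parasites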
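Assay system: NIH/3T3 fibroblasts plus reporter T. cruzi. Amount: NIH/3T3 cells, 5,000 per well. Buffer or medium: DMEM, 2% fetal bovine serum. Doses: compound pinned at 50 nL/well, DMSO. Schedule: ≥90 h infection period, 3 h prior cell attachment. Signal: luminescent β-galactosidase signal after 60 min lysis. Read-out: parasite load inhibition, %.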
Beta apoptosis: blocks beta cell apoptosis | INS-1E cytokine-induced death, ATP luminescence, 48 h; percent of positive-control rescue, neutral wells zero | protection from apoptosis, % (test concentration not listed) | 300,000 tested, 0.8% active;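 active = Every replicate reaches about 75%, or at least half do and their mean reaches it too, limit read from the data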;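 also: higher means more ATP so stronger rescue from cytokine killing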
Numbers stand for hits. In the library only some 3.6% were active in any assay of this set; here they are far more common.

For CC1=NN(c2cccc(C(=O)O)c2)C(=O)/C1=C\C=C\c1ccco1 the results were CSC inhib inactive, HIF act inactive, PfHsp90 yeast 2 inactive, SKKanGAS inh inactive, T cruzi repl inactive and Beta apoptosis inactive.
For CCCCOC(=O)c1[nH]c2c(c1C)C(=O)CC(c1cc(OC)c(OC)c(OC)c1)C2 (centres undefined) the results were CSC inhib inactive, HIF act inactive, SKKanGAS inh inactive, T cruzi repl inactive and Beta apoptosis 75.
For O=S(=O)(Nc1ccc2ccccc2n1)c1ccc2c(c1)CCO2 the results were CSC inhib inactive, HIF act inactive, PfHsp90 yeast 2 inactive, SKKanGAS inh inactive, T cruzi repl inactive and Beta apoptosis inactive.
COc1ccc(OC)c(NC(=O)CCc2nnc3ccc(NCc4ccco4)nn23)c1 was read as CSC inhib inactive, HIF act 17, PfHsp90 yeast 2 inactive, SKKanGAS inh inactive and T cruzi repl inactive.
For CC(C)C[C@H]1CN=C(Nc2ccccc2)N1CCC(C)c1ccccc1 (some centres undefined) the results were CSC inhib inactive, PfHsp90 yeast 2 inactive and Beta apoptosis 103.
`COc1cc(NC(=O)CCCl)cc(-n2cnnn2)c1` gave CSC inhib inactive, HIF act inactive, PfHsp90 yeast 2 inactive, SKKanGAS inh inactive and T cruzi repl inactive.
Screening CC(C)c1ccc(CNC(=O)C2CCCN2S(=O)(=O)c2ccccc2)cc1 (centres undefined) returned CSC inhib inactive, HIF act inactive, PfHsp90 yeast 2 inactive, SKKanGAS inh inactive, T cruzi repl inactive and Beta apoptosis inactive.
COc1ccc(C2SCC(=O)N2Cc2ccccc2)cc1 (centres undefined) was read as CSC inhib inactive, HIF act inactive, PfHsp90 yeast 2 inactive, SKKanGAS inh inactive, T cruzi repl inactive and Beta apoptosis inactive.
Screening Cc1c(C(=O)N2CCN(Cc3ccccc3)CC2)sc2ncnc(N3CCOCC3)c12 returned CSC inhib inactive, HIF act inactive, PfHsp90 yeast 2 inactive, SKKanGAS inh inactive, T cruzi repl inactive and Beta apoptosis inactive.
Screening CS(=O)(=O)n1nc(-c2ccc(Cl)cc2)nc1N returned CSC inhib inactive, HIF act inactive, PfHsp90 yeast 2 inactive, SKKanGAS inh inactive, T cruzi repl inactive and Beta apoptosis inactive.
`Cc1ccc(NC(=O)c2cc([N+](=O)[O-])ccc2N2CCOCC2)cc1S(=O)(=O)N1CCOCC1` gave CSC inhib inactive, HIF act inactive, PfHsp90 yeast 2 inactive, SKKanGAS inh inactive, T cruzi repl inactive and Beta apoptosis inactive.
For COc1cc(-c2cc(C(=O)Nc3ccc(S(=O)(=O)NCc4ccco4)cc3)c3ccccc3n2)cc(OC)c1OC the results were CSC inhib inactive, HIF act inactive, PfHsp90 yeast 2 inactive, SKKanGAS inh inactive, T cruzi repl 55.6 and Beta apoptosis inactive.
For CC(C)c1ccc(OC(=O)c2ccc3c(=O)n4c(nc3c2)CCC4)cc1 the results were CSC inhib inactive, HIF act inactive, SKKanGAS inh 80.5 and T cruzi repl inactive.
For COc1cccc(-c2nc(-c3ccc(NC(=O)c4cccnc4)cc3)no2)c1 the results were CSC inhib inactive, HIF act inactive, PfHsp90 yeast 2 inactive, SKKanGAS inh inactive, T cruzi repl inactive and Beta apoptosis 114.
Screening O=C(O)c1cc([N+](=O)[O-])ccc1Nc1ccccc1 returned CSC inhib inactive, HIF act inactive, PfHsp90 yeast 2 inactive, SKKanGAS inh inactive, T cruzi repl inactive and Beta apoptosis inactive.
For O=C(c1ccc(CSc2nc3ccncc3[nH]2)cc1)N1CCN(c2cccc(Cl)c2)CC1 the results were CSC inhib inactive, HIF act inactive, PfHsp90 yeast 2 inactive, SKKanGAS inh inactive, T cruzi repl 55 and Beta apoptosis inactive.
`CCOc1ccccc1NC(=O)CN1C(=O)COc2ccc(C)cc21` gave CSC inhib inactive, HIF act inactive, PfHsp90 yeast 2 inactive, SKKanGAS inh inactive, T cruzi repl inactive and Beta apoptosis inactive.
Screening CC1(C)C2CCC1(C)C(OCC[N+](C)(C)CC(=O)OC1CCCCC1)C2 (centres undefined) returned CSC inhib inactive, HIF act inactive, SKKanGAS inh inactive, T cruzi repl 63.1 and Beta apoptosis inactive.
Screening COc1ccc(C(=O)NC(=S)Nc2cccc(NC(=O)c3ccco3)c2)cc1[N+](=O)[O-] returned CSC inhib inactive, HIF act inactive, PfHsp90 yeast 2 inactive, SKKanGAS inh inactive, T cruzi repl inactive and Beta apoptosis inactive.
For CN(C)CCCNc1c2ccccc2nc2ccccc12 the results were CSC inhib 130.8, HIF act inactive, PfHsp90 yeast 2 inactive, SKKanGAS inh inactive, T cruzi repl 67.7 and Beta apoptosis 108.7.
`COc1cc(-c2noc(C)c2C(=O)NCCCn2ccnc2)cc(OC)c1OC` gave CSC inhib inactive, PfHsp90 yeast 2 inactive and Beta apoptosis inactive.
`O=C(CSc1nc2ccccc2c(=O)n1-c1ccc(Cl)cc1)N/N=C/C=C/c1ccccc1[N+](=O)[O-]` gave HIF act inactive, PfHsp90 yeast 2 inactive, SKKanGAS inh inactive, T cruzi repl inactive and Beta apoptosis inactive.
Screening COc1cccc(/C=N/NC(=O)c2[nH]c(C)c(C(=O)N/N=C/c3cccc(OC)c3O)c2C)c1O returned CSC inhib 93, HIF act inactive, PfHsp90 yeast 2 inactive, SKKanGAS inh inactive, T cruzi repl inactive and Beta apoptosis inactive.
Screening O=C(Nc1nnc(-c2ccc3c(c2)CCCC3)o1)c1c(F)cccc1F returned CSC inhib inactive, HIF act inactive, PfHsp90 yeast 2 inactive, SKKanGAS inh 95, T cruzi repl inactive and Beta apoptosis inactive.
`Cc1cccc(/C=N/NC(=O)c2ccc3c(c2)OCCO3)c1O` gave CSC inhib inactive, HIF act 28, PfHsp90 yeast 2 inactive, SKKanGAS inh 91, T cruzi repl inactive and Beta apoptosis 94.
`CN(C)N1C(=O)c2c(Cl)c(Cl)c(Cl)c(Cl)c2C1=O` gave PfHsp90 yeast 2 inactive.
`O=[N+]([O-])c1ccc(C=Nc2cccc3ccccc23)s1` gave CSC inhib inactive, HIF act inactive, PfHsp90 yeast 2 103, SKKanGAS inh inactive, T cruzi repl 61 and Beta apoptosis inactive.
`Fc1ccc(Nc2nc(N/N=C/c3ccco3)nc(N3CCCCC3)n2)cc1` gave CSC inhib inactive, HIF act inactive, PfHsp90 yeast 2 inactive, SKKanGAS inh 68, T cruzi repl 60 and Beta apoptosis inactive.
CCn1c(SCC(=O)Nc2ccc(OC)cc2)nc2nc3c(cc2c1=O)CCCC3 was read as CSC inhib inactive, HIF act inactive, PfHsp90 yeast 2 inactive, SKKanGAS inh inactive, T cruzi repl inactive and Beta apoptosis 146.
